In ChEMBL document CHEMBL1287747, “Highly active antimycobacterial derivatives of benzoxazine” (2010):
Values after ≈ are worked out from the molar mass of the structure shown.

Test system: Mycobacterium tuberculosis
Experiment: Antimycobacterial activity against Mycobacterium tuberculosis CNCTC My 331/88 after 14 days by microdilution method
Type: functional
Details: CNCTC My 331/88, 336 h
Summary of the method: (§1)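 Strains from the Czech National Collection of Type Cultures, tested by dilution micromethod in Šula semisynthetic medium. Incubated at 37 °C and read at 14 and 21 days. MIC is the lowest concentration inhibiting growth.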

SMILES	MIC
CC(C)c1ccc(-n2c(=S)oc3ccc(F)cc3c2=S)cc1	0.25 µM (≈ 0.0829 µg/mL)
Cc1ccc(-n2c(=O)oc3ccc(Br)cc3c2=O)cc1	16 µM (≈ 5.31 µg/mL)
Cc1ccc(-n2c(=O)oc3ccc(Br)cc3c2=S)cc1	0.5 µM (≈ 0.174 µg/mL)
CCC(C)c1ccc(-n2c(=S)oc3ccc(F)cc3c2=S)cc1 (stereo not drawn)	0.25 µM (≈ 0.0864 µg/mL)
CCc1ccc(-n2c(=O)oc3ccc(Br)cc3c2=O)cc1	8 µM (≈ 2.77 µg/mL)
CCc1ccc(-n2c(=O)oc3ccc(Cl)cc3c2=O)cc1	8 µM (≈ 2.41 µg/mL)
CCc1ccc(-n2c(=O)oc3cc(Cl)ccc3c2=O)cc1	8 µM (≈ 2.41 µg/mL)

Test system: Mycobacterium tuberculosis
Experiment: Antimycobacterial activity against Mycobacterium tuberculosis CNCTC My 331/88 after 21 days by microdilution method
Type: functional
Details: CNCTC My 331/88, 504 h
Summary of the method: as §1

SMILES	MIC
CC(C)c1ccc(-n2c(=S)oc3ccc(F)cc3c2=S)cc1	0.5 µM (≈ 0.166 µg/mL)
Cc1ccc(-n2c(=O)oc3ccc(Br)cc3c2=O)cc1	16 µM (≈ 5.31 µg/mL)
Cc1ccc(-n2c(=O)oc3ccc(Br)cc3c2=S)cc1	1 µM (≈ 0.348 µg/mL)
CCC(C)c1ccc(-n2c(=S)oc3ccc(F)cc3c2=S)cc1 (stereo not drawn)	0.25 µM (≈ 0.0864 µg/mL)
CCc1ccc(-n2c(=O)oc3ccc(Br)cc3c2=O)cc1	8 µM (≈ 2.77 µg/mL)
CCc1ccc(-n2c(=O)oc3ccc(Cl)cc3c2=O)cc1	16 µM (≈ 4.83 µg/mL)
CCc1ccc(-n2c(=O)oc3cc(Cl)ccc3c2=O)cc1	8 µM (≈ 2.41 µg/mL)

Test system: Mycobacterium avium
Experiment: Antimycobacterial activity against Mycobacterium avium CNCTC My 330/88 after 14 days by microdilution method
Type: functional
Details: CNCTC My 330/88, 336 h
Summary of the method: as §1

SMILES	MIC
CC(C)c1ccc(-n2c(=S)oc3ccc(F)cc3c2=S)cc1	0.5 µM (≈ 0.166 µg/mL)
Cc1ccc(-n2c(=O)oc3ccc(Br)cc3c2=O)cc1	31 µM (≈ 10.3 µg/mL)
Cc1ccc(-n2c(=O)oc3ccc(Br)cc3c2=S)cc1	32 µM (≈ 11.1 µg/mL)
CCC(C)c1ccc(-n2c(=S)oc3ccc(F)cc3c2=S)cc1 (stereo not drawn)	0.5 µM (≈ 0.173 µg/mL)
CCc1ccc(-n2c(=O)oc3ccc(Br)cc3c2=O)cc1	32 µM (≈ 11.1 µg/mL)
CCc1ccc(-n2c(=O)oc3ccc(Cl)cc3c2=O)cc1	16 µM (≈ 4.83 µg/mL)
CCc1ccc(-n2c(=O)oc3cc(Cl)ccc3c2=O)cc1	8 µM (≈ 2.41 µg/mL)

Test system: Mycobacterium avium
Experiment: Antimycobacterial activity against Mycobacterium avium CNCTC My 330/88 after 21 days by microdilution method
Type: functional
Details: CNCTC My 330/88, 504 h
Summary of the method: as §1

SMILES	MIC
CC(C)c1ccc(-n2c(=S)oc3ccc(F)cc3c2=S)cc1	1 µM (≈ 0.331 µg/mL)
Cc1ccc(-n2c(=O)oc3ccc(Br)cc3c2=O)cc1	31 µM (≈ 10.3 µg/mL)
Cc1ccc(-n2c(=O)oc3ccc(Br)cc3c2=S)cc1	32 µM (≈ 11.1 µg/mL)
CCC(C)c1ccc(-n2c(=S)oc3ccc(F)cc3c2=S)cc1 (stereo not drawn)	1 µM (≈ 0.345 µg/mL)
CCc1ccc(-n2c(=O)oc3ccc(Br)cc3c2=O)cc1	32 µM (≈ 11.1 µg/mL)
CCc1ccc(-n2c(=O)oc3ccc(Cl)cc3c2=O)cc1	32 µM (≈ 9.66 µg/mL)
CCc1ccc(-n2c(=O)oc3cc(Cl)ccc3c2=O)cc1	16 µM (≈ 4.83 µg/mL)

Test system: Mycobacterium kansasii
Experiment: Antimycobacterial activity against Mycobacterium kansasii CNCTC My 235/80 after 14 days by microdilution method
Type: functional
Details: CNCTC My 235/80, 336 h
Summary of the method: as §1

SMILES	MIC
CC(C)c1ccc(-n2c(=S)oc3ccc(F)cc3c2=S)cc1	4 µM (≈ 1.33 µg/mL)
Cc1ccc(-n2c(=O)oc3ccc(Br)cc3c2=S)cc1	2 µM (≈ 0.696 µg/mL)
CCC(C)c1ccc(-n2c(=S)oc3ccc(F)cc3c2=S)cc1 (stereo not drawn)	2 µM (≈ 0.691 µg/mL)
CCc1ccc(-n2c(=O)oc3ccc(Br)cc3c2=O)cc1	8 µM (≈ 2.77 µg/mL)
CCc1ccc(-n2c(=O)oc3ccc(Cl)cc3c2=O)cc1	16 µM (≈ 4.83 µg/mL)
CCc1ccc(-n2c(=O)oc3cc(Cl)ccc3c2=O)cc1	16 µM (≈ 4.83 µg/mL)

Test system: Mycobacterium kansasii
Experiment: Antimycobacterial activity against Mycobacterium kansasii CNCTC My 235/80 after 21 days by microdilution method
Type: functional
Details: CNCTC My 235/80, 504 h
Summary of the method: as §1

SMILES	MIC
CC(C)c1ccc(-n2c(=S)oc3ccc(F)cc3c2=S)cc1	8 µM (≈ 2.65 µg/mL)
Cc1ccc(-n2c(=O)oc3ccc(Br)cc3c2=O)cc1	62 µM (≈ 20.6 µg/mL)
Cc1ccc(-n2c(=O)oc3ccc(Br)cc3c2=S)cc1	4 µM (≈ 1.39 µg/mL)
CCC(C)c1ccc(-n2c(=S)oc3ccc(F)cc3c2=S)cc1 (stereo not drawn)	4 µM (≈ 1.38 µg/mL)
CCc1ccc(-n2c(=O)oc3ccc(Br)cc3c2=O)cc1	16 µM (≈ 5.54 µg/mL)
CCc1ccc(-n2c(=O)oc3ccc(Cl)cc3c2=O)cc1	16 µM (≈ 4.83 µg/mL)
CCc1ccc(-n2c(=O)oc3cc(Cl)ccc3c2=O)cc1	16 µM (≈ 4.83 µg/mL)

Test system: Mycobacterium kansasii
Experiment: Antimycobacterial activity against Mycobacterium kansasii 6509/96 after 14 days by microdilution method
Type: functional
Details: 6509/96, 336 h
Summary of the method: (§2)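 Clinical isolate that, unlike the standard strain, is not isoniazid-resistant. Tested by dilution micromethod in Šula semisynthetic medium, with compounds added in DMSO at final 1000 down to 0.25 µmol/L in twofold steps. Löwenstein-Jensen plate used as inoculum sterility and growth control. Incubated at 37 °C and read at 14 and 21 days. MIC is the lowest concentration inhibiting growth.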

SMILES	MIC
CC(C)c1ccc(-n2c(=S)oc3ccc(F)cc3c2=S)cc1	2 µM (≈ 0.663 µg/mL)
Cc1ccc(-n2c(=O)oc3ccc(Br)cc3c2=S)cc1	2 µM (≈ 0.696 µg/mL)
CCC(C)c1ccc(-n2c(=S)oc3ccc(F)cc3c2=S)cc1 (stereo not drawn)	2 µM (≈ 0.691 µg/mL)
CCc1ccc(-n2c(=O)oc3ccc(Br)cc3c2=O)cc1	16 µM (≈ 5.54 µg/mL)
CCc1ccc(-n2c(=O)oc3ccc(Cl)cc3c2=O)cc1	16 µM (≈ 4.83 µg/mL)
CCc1ccc(-n2c(=O)oc3cc(Cl)ccc3c2=O)cc1	16 µM (≈ 4.83 µg/mL)

Test system: Mycobacterium kansasii
Experiment: Antimycobacterial activity against Mycobacterium kansasii 6509/96 after 21 days by microdilution method
Type: functional
Details: 6509/96, 504 h
Summary of the method: as §2

SMILES	MIC
CC(C)c1ccc(-n2c(=S)oc3ccc(F)cc3c2=S)cc1	4 µM (≈ 1.33 µg/mL)
Cc1ccc(-n2c(=O)oc3ccc(Br)cc3c2=S)cc1	4 µM (≈ 1.39 µg/mL)
CCC(C)c1ccc(-n2c(=S)oc3ccc(F)cc3c2=S)cc1 (stereo not drawn)	4 µM (≈ 1.38 µg/mL)
CCc1ccc(-n2c(=O)oc3ccc(Br)cc3c2=O)cc1	16 µM (≈ 5.54 µg/mL)
CCc1ccc(-n2c(=O)oc3ccc(Cl)cc3c2=O)cc1	16 µM (≈ 4.83 µg/mL)
CCc1ccc(-n2c(=O)oc3cc(Cl)ccc3c2=O)cc1	16 µM (≈ 4.83 µg/mL)
